Data reported in ChEMBL document CHEMBL4152188, “Design, synthesis and biological evaluation of C(4) substituted monobactams as antibacterial agents against multidrug-resistant Gram-negative bacteria” (Eur J Med Chem, 2018).

Key:
Format in all cases: functional
Escherichia coli [1] = assay: Antibacterial activity against extended-spectrum beta-lactamase producing Escherichia coli isolate 212648 after 18 hrs by CLSI broth microdilution method; conditions: isolate 212648, 18 h
Escherichia coli [2] = assay: Selectivity index, ratio of MIC for against extended-spectrum beta-lactamase producing Escherichia coli isolate 208687 to MIC for extended-spectrum beta-lactamase producing Escherichia coli isolate 208687 in presence of BPL
Escherichia coli [3] = assay: Antibacterial activity against Escherichia coli isolate 210737 after 18 hrs by CLSI broth microdilution method; conditions: isolate 210737, 18 h
Escherichia coli [4] = assay: Antibacterial activity against extended-spectrum beta-lactamase producing Escherichia coli isolate 208687 after 18 hrs by CLSI broth microdilution method; conditions: isolate 208687, 18 h
Escherichia coli [5] = assay: Antibacterial activity against extended-spectrum beta-lactamase producing Escherichia coli isolate 208687 after 18 hrs in presence of BPL by CLSI broth microdilution method; conditions: isolate 208687, 18 h
Outline: (§1)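 CLSI broth microdilution against clinical isolates (ESBL E. coli, KPC-2 MDR K. pneumoniae, IMP-4 MDR P. aeruginosa; five per species). Iron limitation: Mueller-Hinton broth supplemented with 16 mg/liter 2,2'-bipyridyl to complex iron and induce iron uptake systems. Read-out: MIC.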

Escherichia coli [6] = assay: Antibacterial activity against Escherichia coli isolate 210737 after 18 hrs in presence of BPL by CLSI broth microdilution method; conditions: isolate 210737, 18 h; outline: as §1
Escherichia coli [7] = assay: Selectivity index, ratio of MIC for against Escherichia coli isolate 210737 to MIC for Escherichia coli isolate 210737 in presence of BPL
Escherichia coli [8] = assay: Antibacterial activity against extended-spectrum beta-lactamase producing Escherichia coli isolate 212648 after 18 hrs in presence of BPL by CLSI broth microdilution method; conditions: isolate 212648, 18 h; outline: as §1
Escherichia coli [9] = assay: Selectivity index, ratio of MIC for against extended-spectrum beta-lactamase producing Escherichia coli isolate 212648 to MIC for extended-spectrum beta-lactamase producing Escherichia coli isolate 212648 in presence of BPL
Escherichia coli [10] = assay: Antibacterial activity against extended-spectrum beta-lactamase producing Escherichia coli isolate 209285 after 18 hrs by CLSI broth microdilution method; conditions: isolate 209285, 18 h
Escherichia coli [11] = assay: Antibacterial activity against extended-spectrum beta-lactamase producing Escherichia coli isolate 209285 after 18 hrs in presence of BPL by CLSI broth microdilution method; conditions: isolate 209285, 18 h; outline: as §1
Escherichia coli [12] = assay: Selectivity index, ratio of MIC for against extended-spectrum beta-lactamase producing Escherichia coli isolate 209285 to MIC for extended-spectrum beta-lactamase producing Escherichia coli isolate 209285 in presence of BPL
Escherichia coli [13] = assay: Antibacterial activity against extended-spectrum beta-lactamase producing Escherichia coli isolate 106342 after 18 hrs by CLSI broth microdilution method; conditions: isolate 106342, 18 h
Escherichia coli [14] = assay: Antibacterial activity against extended-spectrum beta-lactamase producing Escherichia coli isolate 106342 after 18 hrs in presence of BPL by CLSI broth microdilution method; conditions: isolate 106342, 18 h; outline: as §1
Escherichia coli [15] = assay: Selectivity index, ratio of MIC for against extended-spectrum beta-lactamase producing Escherichia coli isolate 106342 to MIC for extended-spectrum beta-lactamase producing Escherichia coli isolate 106342 in presence of BPL
Klebsiella pneumoniae [16] = assay: Antibacterial activity against KPC-2 producing Klebsiella pneumoniae isolate 212423 after 18 hrs by CLSI broth microdilution method; conditions: isolate 212423, 18 h
Klebsiella pneumoniae [17] = assay: Antibacterial activity against KPC-2 producing Klebsiella pneumoniae isolate 212423 after 18 hrs in presence of BPL by CLSI broth microdilution method; conditions: isolate 212423, 18 h; outline: as §1
Klebsiella pneumoniae [18] = assay: Selectivity index, ratio of MIC for against KPC-2 producing Klebsiella pneumoniae isolate 212423 to MIC for against KPC-2 producing Klebsiella pneumoniae isolate 212423 in presence of BPL
Klebsiella pneumoniae [19] = assay: Antibacterial activity against KPC-2 producing Klebsiella pneumoniae isolate 209632 after 18 hrs by CLSI broth microdilution method; conditions: isolate 209632, 18 h
Klebsiella pneumoniae [20] = assay: Antibacterial activity against KPC-2 producing Klebsiella pneumoniae isolate 209632 after 18 hrs in presence of BPL by CLSI broth microdilution method; conditions: isolate 209632, 18 h; outline: as §1
Klebsiella pneumoniae [21] = assay: Selectivity index, ratio of MIC for against KPC-2 producing Klebsiella pneumoniae isolate 209632 to MIC for against KPC-2 producing Klebsiella pneumoniae isolate 209632 in presence of BPL
Klebsiella pneumoniae [22] = assay: Antibacterial activity against KPC-2 producing Klebsiella pneumoniae isolate 209735 after 18 hrs by CLSI broth microdilution method; conditions: isolate 209735, 18 h
Klebsiella pneumoniae [23] = assay: Antibacterial activity against KPC-2 producing Klebsiella pneumoniae isolate 209735 after 18 hrs in presence of BPL by CLSI broth microdilution method; conditions: isolate 209735, 18 h; outline: as §1
Klebsiella pneumoniae [24] = assay: Selectivity index, ratio of MIC for against KPC-2 producing Klebsiella pneumoniae isolate 209735 to MIC for against KPC-2 producing Klebsiella pneumoniae isolate 209735 in presence of BPL
Klebsiella pneumoniae [25] = assay: Antibacterial activity against KPC-2 producing Klebsiella pneumoniae isolate 212232 after 18 hrs by CLSI broth microdilution method; conditions: isolate 212232, 18 h
Klebsiella pneumoniae [26] = assay: Antibacterial activity against KPC-2 producing Klebsiella pneumoniae isolate 212232 after 18 hrs in presence of BPL by CLSI broth microdilution method; conditions: isolate 212232, 18 h; outline: as §1
Klebsiella pneumoniae [27] = assay: Selectivity index, ratio of MIC for against KPC-2 producing Klebsiella pneumoniae isolate 212232 to MIC for against KPC-2 producing Klebsiella pneumoniae isolate 212232 in presence of BPL
Klebsiella pneumoniae [28] = assay: Antibacterial activity against KPC-2 producing Klebsiella pneumoniae isolate 212229 after 18 hrs by CLSI broth microdilution method; conditions: isolate 212229, 18 h
Klebsiella pneumoniae [29] = assay: Antibacterial activity against KPC-2 producing Klebsiella pneumoniae isolate 212229 after 18 hrs in presence of BPL by CLSI broth microdilution method; conditions: isolate 212229, 18 h; outline: as §1
Klebsiella pneumoniae [30] = assay: Selectivity index, ratio of MIC for against KPC-2 producing Klebsiella pneumoniae isolate 212229 to MIC for against KPC-2 producing Klebsiella pneumoniae isolate 212229 in presence of BPL
Pseudomonas aeruginosa [31] = assay: Antibacterial activity against IMP-4 producing Pseudomonas aeruginosa isolate 212886 after 18 hrs by CLSI broth microdilution method; conditions: isolate 212886, 18 h
Pseudomonas aeruginosa [32] = assay: Antibacterial activity against IMP-4 producing Pseudomonas aeruginosa isolate 212886 after 18 hrs in presence of BPL by CLSI broth microdilution method; conditions: isolate 212886, 18 h; outline: as §1
Pseudomonas aeruginosa [33] = assay: Selectivity index, ratio of MIC for against IMP-4 producing Pseudomonas aeruginosa isolate 212886 to MIC for against IMP-4 producing Pseudomonas aeruginosa isolate 212886 in presence of BPL
Pseudomonas aeruginosa [34] = assay: Antibacterial activity against IMP-4 producing Pseudomonas aeruginosa isolate 209471 after 18 hrs by CLSI broth microdilution method; conditions: isolate 209471, 18 h
Pseudomonas aeruginosa [35] = assay: Antibacterial activity against IMP-4 producing Pseudomonas aeruginosa isolate 209471 after 18 hrs in presence of BPL by CLSI broth microdilution method; conditions: isolate 209471, 18 h; outline: as §1
Pseudomonas aeruginosa [36] = assay: Selectivity index, ratio of MIC for against IMP-4 producing Pseudomonas aeruginosa isolate 209471 to MIC for against IMP-4 producing Pseudomonas aeruginosa isolate 209471 in presence of BPL
Pseudomonas aeruginosa [37] = assay: Antibacterial activity against IMP-4 producing Pseudomonas aeruginosa isolate 208247 after 18 hrs by CLSI broth microdilution method; conditions: isolate 208247, 18 h
Pseudomonas aeruginosa [38] = assay: Antibacterial activity against IMP-4 producing Pseudomonas aeruginosa isolate 208247 after 18 hrs in presence of BPL by CLSI broth microdilution method; conditions: isolate 208247, 18 h; outline: as §1
Pseudomonas aeruginosa [39] = assay: Selectivity index, ratio of MIC for against IMP-4 producing Pseudomonas aeruginosa isolate 208247 to MIC for against IMP-4 producing Pseudomonas aeruginosa isolate 208247 in presence of BPL
Pseudomonas aeruginosa [40] = assay: Antibacterial activity against IMP-4 producing Pseudomonas aeruginosa isolate 209321 after 18 hrs by CLSI broth microdilution method; conditions: isolate 209321, 18 h
Pseudomonas aeruginosa [41] = assay: Antibacterial activity against IMP-4 producing Pseudomonas aeruginosa isolate 209321 after 18 hrs in presence of BPL by CLSI broth microdilution method; conditions: isolate 209321, 18 h; outline: as §1
Pseudomonas aeruginosa [42] = assay: Selectivity index, ratio of MIC for against IMP-4 producing Pseudomonas aeruginosa isolate 209321 to MIC for against IMP-4 producing Pseudomonas aeruginosa isolate 209321 in presence of BPL
Pseudomonas aeruginosa [43] = assay: Antibacterial activity against IMP-4 producing Pseudomonas aeruginosa isolate 207272 after 18 hrs by CLSI broth microdilution method; conditions: isolate 207272, 18 h
Pseudomonas aeruginosa [44] = assay: Antibacterial activity against IMP-4 producing Pseudomonas aeruginosa isolate 207272 after 18 hrs in presence of BPL by CLSI broth microdilution method; conditions: isolate 207272, 18 h; outline: as §1
Pseudomonas aeruginosa [45] = assay: Selectivity index, ratio of MIC for against IMP-4 producing Pseudomonas aeruginosa isolate 207272 to MIC for against IMP-4 producing Pseudomonas aeruginosa isolate 207272 in presence of BPL

CC(C)C(O/N=C(\C(=O)N[C@@H]1C(=O)N(S(=O)(=O)O)[C@@H]1COC(=O)CNC(=O)c1cc(=O)c(O)c[nH]1)c1csc(N)n1)c1cc(=O)c(O)cn1O (stereo not given in full)
64 µg/mL: MIC (Pseudomonas aeruginosa [37]) | MIC (Pseudomonas aeruginosa [38]) | MIC (Pseudomonas aeruginosa [40]) | MIC (Pseudomonas aeruginosa [43]) | MIC (Pseudomonas aeruginosa [44])
> 64 µg/mL: MIC (Klebsiella pneumoniae [16]) | MIC (Klebsiella pneumoniae [17]) | MIC (Klebsiella pneumoniae [19]) | MIC (Klebsiella pneumoniae [20]) | MIC (Klebsiella pneumoniae [22]) | MIC (Klebsiella pneumoniae [23]) | MIC (Klebsiella pneumoniae [25]) | MIC (Klebsiella pneumoniae [28]) | MIC (Klebsiella pneumoniae [29]) | MIC (Pseudomonas aeruginosa [31]) | MIC (Pseudomonas aeruginosa [32]) | MIC (Pseudomonas aeruginosa [34]) | MIC (Pseudomonas aeruginosa [35])
4 µg/mL: MIC (Escherichia coli [5])
>4: Selectivity Index (Klebsiella pneumoniae [27])
1 - 2: Selectivity Index (Pseudomonas aeruginosa [33]) | Selectivity Index (Pseudomonas aeruginosa [36])
2: Selectivity Index (Escherichia coli [7]) | Selectivity Index (Escherichia coli [9]) | Selectivity Index (Escherichia coli [12]) | Selectivity Index (Pseudomonas aeruginosa [42])
8: Selectivity Index (Escherichia coli [2])
4: Selectivity Index (Klebsiella pneumoniae [18]) | Selectivity Index (Klebsiella pneumoniae [21]) | Selectivity Index (Klebsiella pneumoniae [24]) | Selectivity Index (Klebsiella pneumoniae [30])
8 µg/mL: MIC (Escherichia coli [6])
16 µg/mL: MIC (Escherichia coli [3]) | MIC (Escherichia coli [8]) | MIC (Escherichia coli [11]) | MIC (Escherichia coli [13]) | MIC (Escherichia coli [14]) | MIC (Klebsiella pneumoniae [26])
32 µg/mL: MIC (Escherichia coli [1]) | MIC (Escherichia coli [4]) | MIC (Escherichia coli [10]) | MIC (Pseudomonas aeruginosa [41])
1: Selectivity Index (Escherichia coli [15]) | Selectivity Index (Pseudomonas aeruginosa [39]) | Selectivity Index (Pseudomonas aeruginosa [45])
